Screening data from PubChem.
Sampled rows, rich in hits. Any-hit rate of the full collection: about 1.6%.
Lipid droplet = modulators of hepatic lipid droplet formation; AML12 mouse hepatocytes, oleate lipid droplets, BODIPY imaging; inhibition, % at 6.5 µM; 0.4% of 240,000 active; AID 1656;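 active = lipid droplet intensity inhibited by at least 50%, with more than 500 cells counted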
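Test system: AML12 hepatocytes (mouse); reagent: oleate loading, 100 µM; dosing: one dose, 6.5 µM compound; incubation: overnight exposure; signal: fluorescence imaging, 20x objective, two fields per well; read-out basis: % inhibition of corrected integrated BODIPY droplet signal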
NOD2 RIPK2 PPI = NOD2-RIPK2 protein interaction inhibition | 0.38% of 360,000 active | CHO BLA complementation NOD2-RIPK2, CCF4 ratio | O43353 | inhibition, % at 4.98 µM; in the data active = inhibition above about 21%;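 note: 0% = vehicle only and 100% = reference blocker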
TLR9-MyD88 inh = inhibitors of human TLR9-MyD88 binding; CHO BLA complementation TLR9-MyD88, CCF4 FRET ratio; 0.21% of 340,000 active; inhibition, % at 4.98 µM; AID 504734; Q9NR96+Q99836;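 active = inhibition above the mean over all tested compounds plus 3 SD, cut at about 21% in these data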;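 note: 0% = DMSO only wells and 100% = clavulanate BLA inhibitor control wells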
SR-BI HDL uptake = blocks mouse SR-BI lipid uptake from DiI-HDL | Q61009 | ldlA[mSR-BI] CHO cells, DiI-HDL uptake fluorescence, 3 h | inhibition, % at 12.5 µM | 0.96% of 320,000 active | AID 488896;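 active = mean replicate inhibition of at least 70% and a set share of replicates each scoring 70 or more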;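 note: 0% = median of neutral control wells and 100% = median of positive control wells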
TLR4 MyD88 comp = blocks binding of human TLR4 to MyD88. O00206+Q99836. 0.18% of 200,000 active. inhibition, % at 8.4 µM. AID 861. HeLa CL3-4 TLR4/MyD88 BLA complementation, FRET ratio; in the data active = inhibition above about 25%;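 note: 0% = vehicle and 100% = reference inhibitor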
Target sequence (O00206 whole entry, looked up): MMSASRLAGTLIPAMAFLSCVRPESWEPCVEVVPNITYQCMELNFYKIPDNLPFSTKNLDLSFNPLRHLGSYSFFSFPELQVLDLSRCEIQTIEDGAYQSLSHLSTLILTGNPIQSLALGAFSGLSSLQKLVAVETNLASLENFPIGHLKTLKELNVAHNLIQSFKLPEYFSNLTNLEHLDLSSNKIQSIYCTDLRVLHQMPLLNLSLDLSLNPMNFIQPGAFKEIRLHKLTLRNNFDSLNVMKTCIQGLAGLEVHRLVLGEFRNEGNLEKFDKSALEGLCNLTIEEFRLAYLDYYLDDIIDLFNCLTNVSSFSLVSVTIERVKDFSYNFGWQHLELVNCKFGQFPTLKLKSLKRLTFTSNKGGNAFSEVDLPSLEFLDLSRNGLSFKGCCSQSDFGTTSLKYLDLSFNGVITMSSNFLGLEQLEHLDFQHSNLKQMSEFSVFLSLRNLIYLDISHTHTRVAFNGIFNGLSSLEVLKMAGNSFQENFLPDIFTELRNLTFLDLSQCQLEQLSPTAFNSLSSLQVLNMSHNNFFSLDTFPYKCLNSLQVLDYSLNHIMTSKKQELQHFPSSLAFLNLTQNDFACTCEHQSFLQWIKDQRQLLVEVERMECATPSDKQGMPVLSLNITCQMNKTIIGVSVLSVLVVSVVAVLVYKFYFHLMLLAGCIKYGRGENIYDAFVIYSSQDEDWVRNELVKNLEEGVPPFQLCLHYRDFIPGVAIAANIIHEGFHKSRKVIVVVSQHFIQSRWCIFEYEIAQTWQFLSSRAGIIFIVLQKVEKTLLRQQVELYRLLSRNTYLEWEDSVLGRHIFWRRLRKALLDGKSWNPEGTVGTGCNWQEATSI
Target sequence (Q99836 whole entry, looked up): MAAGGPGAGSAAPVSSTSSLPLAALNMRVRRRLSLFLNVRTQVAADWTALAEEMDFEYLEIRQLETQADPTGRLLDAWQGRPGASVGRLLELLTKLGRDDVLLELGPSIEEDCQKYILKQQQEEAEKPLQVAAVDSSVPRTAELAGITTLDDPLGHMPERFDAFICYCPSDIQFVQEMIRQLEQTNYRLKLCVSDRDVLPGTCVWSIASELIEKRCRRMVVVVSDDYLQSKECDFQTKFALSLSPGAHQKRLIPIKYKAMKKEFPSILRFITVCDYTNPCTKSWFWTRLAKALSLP
SR-BI DiI-HDL act = activators of SR-BI mediated HDL lipid uptake; CHO ldlA[mSR-BI] cells, DiI-HDL uptake fluorescence, 3 h; 100 = double the neutral-control signal; 0.096% of 320,000 active; activation, % at 12.5 µM; AID 504775;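 active = mean replicate activation of at least 60% and every replicate at or above 60%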;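 note: 0% = median plate neutral-control signal and 100% = twice that signal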
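Material: SR-BI-overexpressing, LDLR-lacking CHO cells; schedule: compound exposure 3 h, 37 °C; reagent: DiI-labelled HDL at 10 µg/mL final; technique: bottom-read fluorescence, 550/595 nm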
NOD2-RIPK2 conf = NOD2-RIPK2 interaction inhibition confirmed | shares compounds with NOD2 RIPK2 PPI | CHO cells, NOD2-RIPK2 BLA complementation, CCF4 FRET | inhibition, % at 4.98 µM | 70% of 1,200 active;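 active = mean inhibition across replicates above a set limit taken from the earlier primary screen, cut at about 21% in these data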;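 note: 0% = DMSO-only wells and the high end = clavulanate BLA-blocked wells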
NOD2 BLA counter = NOD2-RIPK2 counterscreen BLA reporter activity. shares compounds with NOD2 RIPK2 PPI. CHO BLA reporter, CCF4 FRET ratio. inhibition, % at 4.98 µM. 57% of 1,200 active;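 active = mean inhibition above the low-control mean inhibition plus three low-control SD, cut at about 11% in these data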;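 note: 0% = DMSO only wells and 100% = clavulanate high control wells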
The depositor's hits bear a star; · = no result given.

SMILES | Lipid droplet | NOD2 RIPK2 PPI | TLR9-MyD88 inh | SR-BI HDL uptake | TLR4 MyD88 comp | SR-BI DiI-HDL act | NOD2-RIPK2 conf | NOD2 BLA counter
Cc1ccc(/C=N/Nc2ccnc3cc(Cl)ccc23)c(C)c1 | 26 | 21* | 19 | 17 | -11 | -17 | 30* | 42*
COc1ccc(OC)c(C2C(C(=O)c3ccco3)=C(O)C(=O)N2CC2CCCO2)c1 (stereo unspecified) | 15 | 21* | 7 | -5 | · | 5 | 1 | 0
O=C(NC1CCCCC1)C(c1ccccc1F)n1c(=O)c(-c2ccco2)nc2ccccc21 (stereo unspecified) | · | -2 | · | · | · | · | · | ·
O=C(Cn1cc(C(F)(F)F)cc(Cl)c1=O)NCc1ccccc1 | -3 | 3 | -5 | 4 | · | -4 | · | ·
Cc1ccccc1NC(=S)NCc1ccc2c(c1)OCO2 | · | 39* | 8 | 13 | 10 | -13 | -2 | -3
O=C(NC1CCCCC1)C(c1ccc(C(F)(F)F)cc1)n1c(=O)c(-c2cc3ccccc3[nH]2)nc2ccccc21 (stereo unspecified) | · | 41* | · | · | · | · | 36* | 66*
